{"source": "ChEMBL document CHEMBL3860103", "about": "“Antibacterial and Antibiofilm Activity of Cationic Small Molecules with Spatial Positioning of Hydrophobicity: An in Vitro and in Vivo Evaluation” (J Med Chem, 2016)", "key": {"[1]": {"test_system": "Staphylococcus aureus", "assay": "Induction of biofilm disruption in Staphylococcus aureus assessed as mature biofilm thickness at 32 ug/ml after 24 hrs by SYTO 9 dye based confocal laser-scanning microscopy (reference value: 14 to 18 um)", "type": "functional", "how_it_was_run": "(§1)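 Biofilms grown on glass coverslips from ~10^5 CFU/mL: S. aureus in nutrient medium + 1% glucose + 1% NaCl, 24 h; E. coli in M9 + 0.5% glycerol + 0.02% casamino acid, 72 h; stationary, 37 °C. After PBS wash, treated 24 h at 37 °C with 32 µg/mL in the same medium; media-only control. Stained with SYTO 9 (5 µM), imaged by confocal microscopy.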"}, "[2]": {"test_system": "Mus musculus", "assay": "Toxicity in topically dosed mouse assessed as induction of inflammation at 200 mg/kg by OECD425 guidelines based method", "type": "organism-based", "conditions": "in vivo, topical_or_ocular"}, "[3]": {"test_system": "Staphylococcus aureus", "assay": "(§2) Antibacterial activity against Staphylococcus aureus infected in BALB/c mouse model of superficial skin infection and biofilm formation assessed as reduction in bacterial load in skin at 40 mg/kg applied topically once daily for 4 days and measured 18 hrs after last dose", "type": "functional", "how_it_was_run": "(§3)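 Female BALB/c mice (6–8 weeks, 18–22 g) made neutropenic with cyclophosphamide i.p. (150 mg/kg, then 100 mg/kg 3 days later), anesthetized, backs shaved, wounded and infected with MRSA ATCC 33591. After 24 h biofilm formation, 40 mg/kg applied topically to wound once daily for 4 days (n = 5/group; untreated control). Skin collected 18 h after last dose for CFU/g; portions formalin-fixed for SEM.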"}, "[4]": {"test_system": "Staphylococcus aureus", "assay": "Induction of membrane permeabilization in Staphylococcus aureus at 32 ug/ml after 0 to 20 mins by propidium iodide dye based assay", "type": "functional", "how_it_was_run": "(§4)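 Membrane permeabilization of S. aureus or E. coli followed as increase in propidium iodide fluorescence after adding compounds at 32 µg/mL.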"}, "[5]": {"test_system": "Mus musculus", "assay": "Toxicity in topically dosed mouse assessed as induction of abnormal skin reaction at 200 mg/kg by OECD425 guidelines based method", "type": "organism-based", "conditions": "in vivo, topical_or_ocular"}, "[6]": {"test_system": "Escherichia coli", "assay": "Induction of biofilm disruption in Escherichia coli assessed as mature biofilm thickness at 32 ug/ml after 24 hrs by SYTO 9 dye based confocal laser-scanning microscopy (reference value: 14 to 18 um)", "type": "functional", "how_it_was_run": "as §1"}, "[7]": {"assay": "Selectivity index, ratio of HC50 for induction of hemolysis in human RBC to MIC for Escherichia coli"}, "[8]": {"test_system": "Escherichia coli", "assay": "Induction of biofilm disruption in Escherichia coli assessed as reduction in log bacterial burden at 32 ug/ml after 72 hrs by confocal laser-scanning microscopy", "type": "functional", "conditions": "in the assay text read “after 24 hrs” for “after 72 hrs”", "how_it_was_run": "(§5)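 Established coverslip biofilms (S. aureus 24 h in nutrient medium + 1% glucose + 1% NaCl; E. coli 72 h in M9 + 0.5% glycerol + 0.02% casamino acid; 37 °C) washed, then exposed to 32 µg/mL for 24 h at 37 °C. Matrix dissolved with trypsin-EDTA, serially diluted, plated on nutrient agar; viability as log10 CFU/mL versus media-only control.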"}, "[9]": {"test_system": "Staphylococcus aureus", "assay": "Induction of biofilm disruption in Staphylococcus aureus after 24 hrs by confocal laser-scanning microscopy", "type": "functional", "how_it_was_run": "as §1"}, "[10]": {"test_system": "Staphylococcus aureus", "assay": "Induction of membrane depolarization in Staphylococcus aureus at 32 ug/ml after 0 to 20 mins by […] dye based assay", "type": "functional", "how_it_was_run": "(§6)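 Membrane-potential dye DiSC3(5) taken up by S. aureus or E. coli; depolarization followed as rise in dye fluorescence after adding compounds at 32 µg/mL.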"}, "[11]": {"test_system": "Escherichia coli", "assay": "Induction of membrane permeabilization in Escherichia coli at 32 ug/ml after 0 to 20 mins by propidium iodide dye based assay", "type": "functional", "how_it_was_run": "as §4"}, "[12]": {"test_system": "Staphylococcus aureus", "assay": "as §2, with “dose by FEI field emission scanning electron microscopy relative to un-treated control” for “dose”", "type": "functional, organism-based", "how_it_was_run": "as §3"}, "[13]": {"test_system": "Staphylococcus aureus", "assay": "as §2, with “dose relative to un-treated control” for “dose”", "type": "functional", "set-up": "scale not given: the % may be the effect or the level left", "how_it_was_run": "as §3"}, "[14]": {"test_system": "Escherichia coli", "assay": "Antibacterial activity against Escherichia coli incubated for 24 hrs", "type": "functional", "how_it_was_run": "(§7)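 Broth microdilution: 6 h cultures diluted to ~10^5 CFU/mL in medium; compounds 2-fold serially diluted in water, mixed 1:3 with bacterial suspension. Incubated 24 h, 37 °C; OD600 read. MIC = concentration with OD similar to medium-only control. Triplicate wells, experiments repeated at least twice.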"}, "[15]": {"assay": "Toxicity in HEK293 cells assessed as cell density level at 16 ug/ml incubated for 24 hrs by calcein AM and propidium iodide dye based fluorescence microscopy", "conditions": "human, hek293, 24 h", "how_it_was_run": "(§8)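 HEK 293 cells seeded ~10^4 cells/well, treated with compounds for 24 h (16, 32 or 64 µg/mL); 0.1% Triton X positive, untreated negative control. Stained with calcein AM (2 µM) and PI (4.5 µM) 15 min at 37 °C, 5% CO2; imaged by fluorescence microscopy, 20X objective.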"}, "[16]": {"test_system": "Staphylococcus aureus", "assay": "Antibacterial activity against Staphylococcus aureus incubated for 24 hrs", "type": "functional", "how_it_was_run": "as §7"}, "[17]": {"test_system": "Escherichia coli", "assay": "Induction of membrane depolarization in Escherichia coli at 32 ug/ml after 0 to 20 mins by […] dye based assay", "type": "functional", "how_it_was_run": "as §6"}, "[18]": {"assay": "Selectivity index, ratio of HC50 for induction of hemolysis in human RBC to MIC for Staphylococcus aureus"}, "[19]": {"test_system": "Staphylococcus aureus", "assay": "Induction of biofilm disruption in Staphylococcus aureus assessed as reduction in log bacterial burden at 32 ug/ml after 24 hrs by confocal laser-scanning microscopy", "type": "functional", "how_it_was_run": "as §5"}, "[20]": {"assay": "Induction of hemolysis in human RBC incubated for 1 hr", "type": "cell-based, Erythrocyte", "conditions": "red blood cells", "how_it_was_run": "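Washed human RBCs from heparinized blood, 5 vol% in PBS, mixed 3:1 with serially diluted compounds; 1 h at 37 °C. Centrifuged; supernatant A540 read. Hemolysis % = (A−A0)/(Atotal−A0)×100, with water as 0% and 0.1 vol% Triton X-100 as full lysis.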"}, "[21]": {"assay": "Toxicity in HEK293 cells assessed as induction of cell death at 64 ug/ml incubated for 24 hrs by calcein AM and propidium iodide dye based fluorescence microscopy", "conditions": "human, hek293, 24 h", "how_it_was_run": "as §8"}, "[22]": {"test_system": "Staphylococcus aureus", "assay": "Antibacterial activity against methicillin-resistant Staphylococcus aureus incubated for 24 hrs", "type": "functional", "how_it_was_run": "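MRSA (ATCC 33591) from a 6 h culture (~10^9 CFU/mL), diluted to ~10^5 CFU/mL in medium. Compounds in water, 2-fold serial dilutions, combined with the bacteria at 1:3 by volume and incubated 24 h at 37 °C. OD600 read. MIC is the lowest concentration whose OD matches the media-only control. Triplicate wells; experiments repeated at least twice.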"}, "[23]": {"assay": "Induction of membrane hydration changes in Laurdan dye containing DPPG:DPPE (88:12) liposomes assessed as reduction in general polarization at 25 to 100 ug/ml by luminescence spectrometry", "type": "physicochemical", "how_it_was_run": "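Liposomes of 0.5 mM DPPG:DPPE (88:12) or 0.5 mM DPPC with Laurdan (lipid:dye 100:1), hydrated in PBS pH 7.4, 10 freeze–thaw cycles, sonicated 15 min at 70 °C. Compounds added in PBS (lipid:compound 7.4:1), tested at 25, 50, 100 µg/mL; emission at 440 and 490 nm (ex 350 nm), 37 °C. GP = (I440−I490)/(I440+I490).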"}, "[24]": {"assay": "Toxicity in topically dosed mouse by OECD425 guidelines based method", "type": "organism-based", "conditions": "in vivo, topical or ocular"}, "[25]": {"assay": "Toxicity in HEK293 cells assessed as induction of cell death at 32 ug/ml incubated for 24 hrs by calcein AM and propidium iodide dye based fluorescence microscopy", "conditions": "human, hek293, 24 h", "how_it_was_run": "as §8"}}, "note": "Activity calls are given as the source filed them. No cut-off for these calls is given here."}
{"compound": "CCCCCCNC(=O)C[N+](C)(C)CCCCCCCCCCCC[N+](C)(C)CC(=O)NCCCCCC.[Br-].[Br-]", "values": [{"measurement": "Activity", "setting": "[1]", "value": "2 - 3 um"}, {"measurement": "Activity", "setting": "[2]", "value": "Non-Toxic"}, {"measurement": "Activity", "setting": "[3]", "value": 5.3, "unit": "log10CFU/g"}, {"measurement": "Activity", "setting": "[4]", "value": "Active"}, {"measurement": "Activity", "setting": "[5]", "value": "Non-Toxic"}, {"measurement": "Activity", "setting": "[6]", "value": "2 - 3 um"}, {"measurement": "Selectivity Index", "setting": "[7]", "value": 402}, {"measurement": "FC", "setting": "[8]", "value": 7.1}, {"measurement": "MBEC", "setting": "[9]", "value": "31.2 to 62.5", "unit": "µg/mL"}, {"measurement": "Activity", "setting": "[10]", "value": "Active"}, {"measurement": "Activity", "setting": "[11]", "value": "Active"}, {"measurement": "Activity", "setting": "[12]", "value": "Active"}, {"measurement": "Activity", "setting": "[13]", "value": ">99.999", "unit": "%"}, {"measurement": "MIC", "setting": "[14]", "value": 2, "unit": "µg/mL"}, {"measurement": "Activity", "setting": "[15]", "value": "Non-Toxic"}, {"measurement": "MIC", "setting": "[16]", "value": 1, "unit": "µg/mL"}, {"measurement": "Activity", "setting": "[17]", "value": "Active"}, {"measurement": "Selectivity Index", "setting": "[18]", "value": 805}, {"measurement": "FC", "setting": "[19]", "value": 9.2}, {"measurement": "HC50 at 1 h", "setting": "[20]", "value": 805, "unit": "µg/mL"}, {"measurement": "Activity", "setting": "[21]", "value": "Non-Toxic"}, {"measurement": "MIC", "setting": "[22]", "value": 2, "unit": "µg/mL"}, {"measurement": "Activity", "setting": "[23]", "value": "Active"}, {"measurement": "LD50", "setting": "[24]", "value": "> 200", "unit": "mg/kg"}, {"measurement": "Activity", "setting": "[25]", "value": "Non-Toxic"}]}
